Experimental data published in PubChem BioAssay AID504382 (The Scripps Research Institute Molecular Screening Center, 2011).
Among all 2,500 compounds or so, about 460 (18%) were called active. These entries were drawn from the full list. Unmarked numbers belong to inactive results.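 The calls were made as follows: active = mean activation above a cutoff of low control average plus 3 SD from the earlier screen (cut at about 12% in these data); inactive = the rest.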

Test: IANBD-channel fluorescence artefacts in buffer – biochemical, artefact control for cardiac RTF calcium sensitizer project, confirmation (AID 504382)
Conditions: IANBD fluorescence interference counterscreen, EC20 Ca2+, at 7.2 µM, active compounds read high, scaled: EC20 calcium 0, EC100 calcium 100
Procedure, shortened: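 Doses – one dose of 7.2 µM, 0.7% DMSO · Buffer or medium – MOPS/KCl/MgCl2/EGTA/NTA/DTT buffer, pH 7.2 · Probe or stimulus – Ca2+ fixed at EC20, 0.472 mM · Measured by – fluorescence intensity, excitation 480 nm, emission 540 nm · Read-out – fluorescence interference versus control range · Timing – 15 min compound exposure at 25 °C · Replication – triplicate wells per compound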

| SMILES | fluorescence artifact activation |
| --- | --- |
| NS(=O)(=O)c1ccc(-c2ccc(/C=C3\SC(=S)N(C4CCS(=O)(=O)C4)C3=O)o2)cc1 (configuration not stated) | 3.08% |
| O=C(Nc1ccccc1)C1=C[C@H](c2ccc3c(c2)OCO3)C[C@H](OCCCCO)O1 | 1.74% |
| N#Cc1c(NCCCO)nc(-c2ccccc2)c2c1CCCC2 | 4.04% |
| COc1cc(NC(=O)CSc2nc3ccccc3n2-c2ccccc2)c(C)cc1[N+](=O)[O-] | 0.03% |
| Cc1cc(C)c(C#N)c(Sc2nnnn2-c2ccccc2)n1 | 11.6% |
| CC(C)(C)c1ccc(-c2n[nH]c(=S)n2CC2CCCO2)cc1 (configuration not stated) | 34.7% (active) |
| COc1ccc(Nc2nc3ccc(C)cc3cc2C#N)c(OC)c1 | 0.04% |
| O=C(c1ccccc1)N1C(=O)C(c2ccccc2)Oc2ccccc21 (configuration not stated) | -0.12% |
| CCN1C(=O)c2cccc3c(NC(=O)c4ccc5c(c4)OCCO5)ccc1c23 | 36.4% (active) |
| Cc1ccc(C(=O)N(C)CC(=O)Nc2cccc(F)c2)cc1S(=O)(=O)N1CCCCC1 | 0.72% |
| CCOc1cccc2c1OC(c1cc(OC)c(OC)c(OC)c1)N1N=C(c3ccc(C)o3)CC21 (configuration not stated) | 0.15% |
| COc1ccc(OC)c2[nH]c(=O)c(CCNS(=O)(=O)c3ccc(Cl)cc3)cc12 | -0.04% |
| COC(=O)c1ccccc1-c1c2ccc(=N)cc-2oc2cc(N)ccc12 | 0.05% |
| COc1cccc(CNC(=O)CCC(=O)N2CC(C)Oc3ccccc32)c1OC (configuration not stated) | 0.11% |
| COCCNC(=O)c1c(CS(=O)(=O)c2ccccc2)noc1C(=O)NCc1ccccc1 | -0.04% |
| COC(=O)CCN(C(=O)c1ccc([N+](=O)[O-])cc1)c1ccccn1 | 4.76% |
| O=[n+]1c2c(n([O-])c3cc(F)c(N4CCCC4)cc31)CCC2 | 18.6% (active) |
| Cc1ccc(S(=O)(=O)N2CCOCC2)cc1NC(=O)CSc1nccn1C | 0.07% |
| CC1CC(C)(C)NC(=S)N1CCCC(=O)Nc1ccccc1F (configuration not stated) | 0.07% |
| COCC(=O)NC1CCN(S(=O)(=O)c2cccc(C(C)=O)c2)CC1 | 3.2% |
| Cc1cccc(/C=C2/SC(=O)N(Cc3ccccc3)C2=O)n1 | 15.4% (active) |
| C=CCN1C=CC(=CC=C(C#N)C#N)C=C1 | 251% (active) |
| CC(C)(C)OC(=O)N1CC=C2C(C#N)=C(N)C(C#N)(C#N)C(c3cccs3)C2C1 (configuration not stated) | -0.03% |

| SMILES | fluorescence artifact activation |
| --- | --- |
| O=C(O)c1ccccc1/C=N/NC(=S)NC1CCCCC1 | 0.11% |
| CCN(CC(=O)Nc1ccccc1C(=O)NC1CC1)Cc1cccs1 | 25.6% (active) |
| O=C(Oc1cc2oc(=O)c3c(c2cc1Cl)CCCC3)c1cccs1 | 0.11% |
| Cc1onc(-c2ccccc2)c1C(=O)Nc1nc(-c2cc(F)ccc2F)cs1 | 0.13% |
| O=C(CN1CCc2ccccc2C1)Nc1cc(S(=O)(=O)N2CCOCC2)ccc1N1CCOCC1 | 0.07% |
| COc1ccc(CN2CCC(=O)N([C@H](CO)c3ccccc3)CC2)cc1 | 6.01% |
| COc1ccc(C(=O)Nc2ccccc2-c2ccccc2)cc1Cl | 0.15% |
| CC(C)c1ccc(NS(=O)(=O)c2cccc3cccnc23)cc1 | 168% (active) |
| CC1(C)CC(=O)C=C(NCc2ccc(Cl)c(Cl)c2)C1 | -0.02% |
| CC(/C=C/c1ccc(N(C)C)cc1)=N/N=C1/NC(=O)CC(C(=O)Nc2ccc(Cl)cc2)S1 (configuration not stated) | 0.15% |
| OCCN1CCN(CC(O)COc2ccc(C34CC5CC(CC(C5)C3)C4)cc2)CC1 (configuration not stated) | 32.1% (active) |
| O=C(O)c1cccc([N+](=O)[O-])c1C(=O)Nc1cccc2ccccc12 | 1.51% |
| Cc1[nH]c(=O)c(C#N)c(C)c1Cl | 0.06% |
| O=C(N/N=C/c1c(O)n(-c2ccc(Cl)cn2)c(=O)c2ccccc12)c1ccncc1 | 0.02% |
| CCOc1ccc(C(=O)NCC(=O)N2CCC3CCCCC3C2)cc1OCC (configuration not stated) | 59.4% (active) |
| CC1=CC(=C(C#N)C#N)C=C(C)N1Cc1ccc(Cl)cc1 | 10.8% |
| C#CCN1C(=O)S/C(=C/C=C/c2ccc(N(C)C)cc2)C1=O | 0.36% |
| O=S(=O)(CCN(CCS(=O)(=O)C(F)(F)F)CC1CCCO1)C(F)(F)F (configuration not stated) | 0.02% |
| Cc1cccc(NC(=O)c2ccc(C(=O)c3ccccc3)cc2)n1 | 1.13% |
| CC1(C)CC(=O)C(C=Nc2ccc(C(=O)c3ccccc3)cc2N=CC2=C(O)CC(C)(C)CC2=O)=C(O)C1 | 0.03% |
| Cc1cc(C(=O)NNC(=S)NCc2ccccc2)cs1 | -0.07% |
| CC(=O)c1cc(NC(=O)c2ccccc2)c(=O)oc1/C=C/N(C)C | 0.09% |
| CCc1ccc(/C=N/n2c(C)cc(C)c(C#N)c2=O)cc1 | 0.12% |

| SMILES | fluorescence artifact activation |
| --- | --- |
| C=CCn1c(=O)[nH]c2nc3cc(N=CN(C)C)c(C)cc3nc2c1=O | 16.2% (active) |
| C=CCn1cccc(C(=O)Nc2ccc(OC)c(Cl)c2)c1=O | 0.54% |
| COc1ccc(C(=O)c2ccsc2N)cc1 | 3.39% |
| COc1ccccc1NC(=O)/C=C/C(=O)O | 0.29% |
| Cc1cc(C)n(NC(=S)NC2CCCCC2)c(=O)c1C#N | -0.01% |
| O=[N+]([O-])c1ccc(N/N=C/c2ccc(OCc3cccc4ccccc34)cc2)nc1 | -0.02% |
| Cn1nc(-c2ccccc2)c(C(=O)Nc2ccc(C(F)(F)F)cc2)c1Cl | 5.74% |
| CN(C)c1ccc(/C=C/C(=O)c2cccc(Br)c2)cc1 | 0.06% |
| CN1CCc2c(sc(/N=C/c3cccs3)c2C(N)=O)C1 | -0.06% |
| NC(=O)C1CCN(C(=O)c2ccc(-c3ccccc3)cc2)CC1 | 4.63% |
| Cc1c(C(=O)NCc2ccc3c(c2)cc(C)n3C)cccc1[N+](=O)[O-] | 0.13% |
| O=c1c(/C=C(\O)c2ccc(F)cc2)nc2ccccc2n1-c1ccccc1 | 0.04% |
| CCN(CC)c1ccc(/C=C(/C#N)C(=O)NC(C)C)o1 | 0.06% |
| COc1ccc(OC)c(/C=N/N=C(\N)c2nonc2N)c1 | 9.14% |
| O=C(c1cc(Cl)ccc1O)N1CCN(S(=O)(=O)c2cccs2)CC1 | 114% (active) |
| CC(=O)c1nnn(-c2cccc(C#N)c2)c1C | 0.2% |
| O=C(c1ccc(COc2ccccc2Br)o1)N1N=C(C(F)F)CC1(O)C(F)F (configuration not stated) | 8.57% |
| CCN(CC(=O)N1CCCC1)S(=O)(=O)c1ccc(OC)cc1 | 87% (active) |
| O=C(O)c1cc(Cl)ccc1-c1ccc(/C=C/c2cc(C(F)(F)F)[nH]c(=O)n2)o1 | 21.8% (active) |
| COc1ccc(/C(C)=N/N2C(=O)c3ccccc3NC2c2ccc(O)c(OC)c2)cc1 (configuration not stated) | 0.69% |
| CCN1/C(=C/C=C2/SC(=Nc3cccc4ncccc34)N(C)C2=O)Sc2ccccc21 | 11.5% |
| CN(C)Cc1c(O)ccc2c1O/C(=C\C=C\c1ccccc1)C2=O | 0.37% |
| Cc1cc(C)nc(NS(=O)(=O)c2ccc(NC(=O)CSc3nc4ccccc4[nH]3)cc2)n1 | 0.03% |

| SMILES | fluorescence artifact activation |
| --- | --- |
| CCOC(=O)c1c(NC(=S)N2CCN(C)CC2)sc2c1CCN(C(=O)OCC)C2 | 1.28% |
| Cc1ccc2c(CN3CCCc4ccccc43)cc(=O)oc2c1C | -0.04% |
| COc1cc(OC)c(C(=O)OC(C)C(=O)Nc2cccc(C(F)(F)F)c2)cc1OC (configuration not stated) | 1.83% |
| O=C(O)c1ccc2c(c1)S(=O)(=O)c1ccccc1C2=O | 0.03% |
| CN(/N=C/c1ccc(-c2ccc([N+](=O)[O-])cc2)o1)c1ccccc1 | 9.54% |
| Cc1ncn(C23CC4CC(CC(C4)C2)C3)n1 | 0% |
| Cc1nc([N+](=O)[O-])c(Br)n1CC(=O)c1ccc2ccccc2c1 | 0.15% |
| Cc1c(/C=N/O)c2ccccn2c1C=O | 0.97% |
| CC(C)(C)NC(=O)NC(=O)Cn1ccsc1=N | 40% (active) |
| COc1ccc(N=Cc2sc(O)c3ccccc23)cc1 | 27.5% (active) |
| COc1cc(/C=C/C=C2/CC/C(=C/C=C/c3ccc(O)c(OC)c3)C2=O)ccc1O | 7.81% |
| Cc1nn(-c2ccccc2)c(N2CCCC2)c1/C=C1\N=C(c2ccc(OC(C)C)cc2)OC1=O | 0.42% |
| CN(C)c1ccc(N=Cc2nc(-c3ccccc3)oc2O)cc1 | 7.65% |
| O=C(c1ccco1)N1CCN(c2ncnc3c(-c4ccc(Cl)cc4)nsc23)CC1 | 43.5% (active) |
| COc1ccc(CNS(=O)(=O)c2cc(-c3cc(C)no3)ccc2OC)cc1OC | 2.41% |
| COC(=O)c1ccc(S(=O)(=O)N2CCC(O)CC2)n1C | 4.73% |
| Cc1c(C=O)c2ccccn2c1C(=O)c1cccs1 | 3.43% |
| O=C(NC(=S)Nc1ccc2oc(=O)ccc2c1)c1ccco1 | 33.8% (active) |
| CN(C)c1ccc(/C=C2\NC(=S)N(Cc3ccccc3)C2=O)cc1 | 91.1% (active) |
| COc1cc(/C=N/NC(=O)c2cc(-c3ccccc3Cl)nc3ccccc23)cc(OC)c1O | 8.56% |
| CCOc1c2ccc(C(=O)NCc3ccc(C)cc3)cc2nn1CCOC | 0.08% |
| Cc1cc(C)n2nc(SCC(=O)N(C)Cc3ccccc3)nc2n1 | -0.05% |
| C(=N\c1nc2ccccc2n1CCN1CCOCC1)/c1cccs1 | -0.03% |
